Numbered stars: 1 amine (or outer) side, 2 acyl side, 3 side chain; on linkers, the order of the positions; unused ones are H or OH. Square brackets hold non-standard residues; d marks the D form. Peptide text beside a SMILES is read from it. X9 = O=C(Cc1nnc([C@H](Cc2ccccc2)N[*:1])[nH]1)[*:2]; X7 = O=C(c1nnc([C@H](Cc2ccccc2)N[*:1])[nH]1)[*:2]; X3 = O=C(c1nnc([C@H](Cc2ccccc2)N[*:1])o1)[*:2]; X4 = O=C(c1noc([C@H](Cc2ccccc2)N[*:1])n1)[*:2]
Key:
[1] = Retention time of the compound.
How it was run: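 Analytical reversed-phase HPLC on a C-18 column (8 × 100 mm), eluting with CH3CN/H2O/0.1% TFA gradients. The gradient differs by compound: 0-60% at 1 mL/min over 30 min, or 5-65%, 20-60% or 0-60% at 0.5 mL/min over 30 min.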

Substance-P receptor = Substance-P receptor (Rattus norvegicus, UniProt P14600); experiment: Affinity for rat Tachykinin receptor 1 determined in displacement screening by using radioligand 3,4-[3H]-(L-Pro e2) SP.
Mu-type opioid receptor [2] = biological target: T1, Mu-type opioid receptor (Rattus norvegicus, UniProt P33535); experiment: The compound was tested for binding affinity towards rat Opioid receptor mu 1 by displacing [3H]DAMGO.
Mu-type opioid receptor [3] = biological target: T1, Mu-type opioid receptor; experiment: The compound was tested for binding affinity towards [3H]DAMGO, in rat Opioid receptor mu 1
How it was run: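 Rat whole-brain (minus cerebellum) membranes from sucrose homogenisation, differential centrifugation and hypotonic lysis, in 50 mM Tris-HCl pH 7.4. […] Incubation 30 min at 25 °C, ended by filtration on PEI-soaked GF-C filters. Triplicates, three experiments, IC50 as mean ± SEM.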

T1 sequence (P33535 whole entry): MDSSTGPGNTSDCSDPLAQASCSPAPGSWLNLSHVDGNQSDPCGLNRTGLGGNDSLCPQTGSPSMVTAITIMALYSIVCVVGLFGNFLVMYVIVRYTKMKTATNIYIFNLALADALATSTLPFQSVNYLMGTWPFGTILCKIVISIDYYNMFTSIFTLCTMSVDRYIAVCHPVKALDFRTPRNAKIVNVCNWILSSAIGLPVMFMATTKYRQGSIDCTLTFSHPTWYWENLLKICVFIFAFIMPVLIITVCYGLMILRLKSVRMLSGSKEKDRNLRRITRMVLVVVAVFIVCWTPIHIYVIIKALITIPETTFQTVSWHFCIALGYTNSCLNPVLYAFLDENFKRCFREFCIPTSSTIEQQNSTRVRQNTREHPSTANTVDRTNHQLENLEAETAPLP
Substance-P receptor, sequence (P14600 whole entry): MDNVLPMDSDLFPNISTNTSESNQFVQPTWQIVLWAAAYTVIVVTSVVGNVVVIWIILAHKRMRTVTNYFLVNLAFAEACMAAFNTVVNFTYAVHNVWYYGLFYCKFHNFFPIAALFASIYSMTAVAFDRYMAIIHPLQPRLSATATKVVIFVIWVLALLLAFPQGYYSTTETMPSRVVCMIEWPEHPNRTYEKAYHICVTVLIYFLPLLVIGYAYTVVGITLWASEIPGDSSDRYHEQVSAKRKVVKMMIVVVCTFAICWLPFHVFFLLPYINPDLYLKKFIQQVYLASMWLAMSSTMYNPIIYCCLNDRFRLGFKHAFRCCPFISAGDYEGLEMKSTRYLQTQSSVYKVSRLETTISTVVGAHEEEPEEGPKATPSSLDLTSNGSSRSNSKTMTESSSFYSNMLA

SMILES | Retention time [1] [min] | IC50 (Substance-P receptor) [nM] | also measured
C[C@@H](NC(=O)[C@@H](N)Cc1ccc(O)cc1)C(=O)N[C@@H](Cc1ccccc1)c1nc(N[C@@H](Cc2ccc(O)cc2)C(=O)N2CCC[C@H]2C(=O)N[C@@H](CO)C(N)=O)no1 | 22.7 | – | –
C[C@@H](NC(=O)[C@@H](N)Cc1ccc(O)cc1)C(=O)N[C@@H](Cc1ccccc1)c1nc(CC(=O)N[C@@H](Cc2ccc(O)cc2)C(=O)N2CCC[C@H]2C(=O)N[C@@H](CO)C(N)=O)no1 | – | > 1000 | IC50 (Mu-type opioid receptor [2]): 12 nM
CSCC[C@H](NC(=O)[C@H](CC(C)C)NC(=O)c1noc([C@H](Cc2ccccc2)NC(=O)[C@H](Cc2ccccc2)NC(=O)[C@H](CCC(N)=O)NC(=O)[C@H](CCC(N)=O)NC(=O)[C@@H]2CCCN2C(=O)[C@H](CCCCN)NC(=O)[C@@H]2CCCN2C(=O)[C@@H](N)CCCN=C(N)N)n1)C(N)=O (H-RPKPQQF[X4]LM-NH2) | – | > 1000 | –
C[C@@H](NC(=O)[C@@H](N)Cc1ccc(O)cc1)C(=O)N[C@@H](Cc1ccccc1)c1nnc(C(=O)N[C@@H](Cc2ccc(O)cc2)C(=O)N2CCC[C@H]2C(=O)N[C@@H](CO)C(N)=O)o1 | – | > 1000 | IC50 (Mu-type opioid receptor [2]): 20 nM
C[C@@H](NC(=O)[C@@H](N)Cc1ccc(O)cc1)C(=O)NCC(=O)N(C)[C@@H](Cc1ccccc1)C(=O)NCCO [DAMGO] | – | > 1000 | –
C[C@@H](NC(=O)[C@@H](N)Cc1ccc(O)cc1)C(=O)N[C@@H](Cc1ccccc1)C(=O)NCC(=O)N[C@@H](Cc1ccc(O)cc1)C(=O)N1CCC[C@H]1C(=O)N[C@@H](CO)C(N)=O [DERMORPHIN] | – | > 1000 | IC50 (Mu-type opioid receptor [3]): 6.2 nM
CSCC[C@H](NC(=O)[C@H](CC(C)C)NC(=O)c1nnc([C@H](Cc2ccccc2)NC(=O)[C@H](Cc2ccccc2)NC(=O)[C@H](CCC(N)=O)NC(=O)[C@H](CCC(N)=O)NC(=O)[C@@H]2CCCN2C(=O)[C@H](CCCCN)NC(=O)[C@@H]2CCCN2C(=O)[C@@H](N)CCCNC(=N)N)o1)C(N)=O (H-RPKPQQF[X3]LM-NH2) | – | > 1000 | –
CSCC[C@H](NC(=O)[C@H](CC(C)C)NC(=O)Cc1noc([C@H](Cc2ccccc2)NC(=O)[C@H](Cc2ccccc2)NC(=O)[C@H](CCC(N)=O)NC(=O)[C@H](CCC(N)=O)NC(=O)[C@@H]2CCCN2C(=O)[C@H](CCCCN)NC(=O)[C@@H]2CCCN2C(=O)[C@@H](N)CCCN=C(N)N)n1)C(N)=O (stereo in doubt; form 2) | – | 307 | –
C[C@@H](NC(=O)[C@@H](N)Cc1ccc(O)cc1)C(=O)N[C@@H](Cc1ccccc1)c1nnc(C(=O)N[C@@H](Cc2ccc(O)cc2)C(=O)N2CCC[C@H]2C(=O)N[C@@H](CO)C(N)=O)[nH]1 | – | > 1000 | IC50 (Mu-type opioid receptor [2]): 490 nM
C[C@@H](NC(=O)[C@@H](N)Cc1ccc(O)cc1)C(=O)N[C@@H](Cc1ccccc1)c1nnc(CC(=O)N[C@@H](Cc2ccc(O)cc2)C(=O)N2CCC[C@H]2C(=O)N[C@@H](CO)C(N)=O)o1 | – | > 1000 | IC50 (Mu-type opioid receptor [2]): 31 nM
C[C@@H](NC(=O)[C@@H](N)Cc1ccc(O)cc1)C(=O)N[C@@H](Cc1ccccc1)c1nnc(CN[C@@H](Cc2ccc(O)cc2)C(=O)N2CCC[C@H]2C(=O)N[C@@H](CO)C(N)=O)o1 | 34 | – | –
CCOC(=O)Cc1n[nH]c([C@H](Cc2ccccc2)NC(=O)OC(C)(C)C)n1 | 22.1 | – | –
CSCC[C@H](NC(=O)[C@H](CC(C)C)NC(=O)Cc1nnc([C@H](Cc2ccccc2)NC(=O)[C@H](Cc2ccccc2)NC(=O)[C@H](CCC(N)=O)NC(=O)[C@H](CCC(N)=O)NC(=O)[C@@H]2CCCN2C(=O)[C@H](CCCCN)NC(=O)[C@@H]2CCCN2C(=O)[C@@H](N)CCCNC(=N)N)[nH]1)C(N)=O (H-RPKPQQF[X9]LM-NH2) | – | > 1000 | –
C[C@@H](NC(=O)[C@@H](N)Cc1ccc(O)cc1)C(=O)N[C@@H](Cc1ccccc1)c1nnc(N[C@@H](Cc2ccc(O)cc2)C(=O)N2CCC[C@H]2C(=O)N[C@@H](CO)C(N)=O)o1 | 22 | – | –
C[C@@H](NC(=O)[C@@H](N)Cc1ccc(O)cc1)C(=O)N[C@@H](Cc1ccccc1)c1n[nH]c(N[C@@H](Cc2ccc(O)cc2)C(=O)N2CCC[C@H]2C(=O)N[C@@H](CO)C(N)=O)n1 | 20.6 | – | –
C[C@@H](NC(=O)[C@@H](N)Cc1ccc(O)cc1)C(=O)N[C@@H](Cc1ccccc1)c1nc(C(=O)N[C@@H](Cc2ccc(O)cc2)C(=O)N2CCC[C@H]2C(=O)N[C@@H](CO)C(N)=O)no1 | – | > 1000 | IC50 (Mu-type opioid receptor [2]): 17 nM
CC(C)(C)OC(=O)N[C@@H](Cc1ccccc1)c1nc(CCO)no1 | 30.9 | – | –
C[C@@H](NC(=O)[C@@H](N)Cc1ccc(O)cc1)C(=O)N[C@@H](Cc1ccccc1)c1n[nH]c(CC(=O)N[C@@H](Cc2ccc(O)cc2)C(=O)N2CCC[C@H]2C(=O)N[C@@H](CO)C(N)=O)n1 | – | > 1000 | IC50 (Mu-type opioid receptor [2]): 21 nM
CSCC[C@H](NC(=O)[C@H](CC(C)C)NC(=O)c1nnc([C@H](Cc2ccccc2)NC(=O)[C@H](Cc2ccccc2)NC(=O)[C@H](CCC(N)=O)NC(=O)[C@H](CCC(N)=O)NC(=O)[C@@H]2CCCN2C(=O)[C@H](CCCCN)NC(=O)[C@@H]2CCCN2C(=O)[C@@H](N)CCCNC(=N)N)[nH]1)C(N)=O (H-RPKPQQF[X7]LM-NH2) | – | > 1000 | –
C[C@@H](NC(=O)[C@@H](N)Cc1ccc(O)cc1)C(=O)N[C@@H](Cc1ccccc1)c1nc(CN[C@@H](Cc2ccc(O)cc2)C(=O)N2CCC[C@H]2C(=O)N[C@@H](CO)C(N)=O)no1 | 21 | – | –
CSCC[C@H](NC(=O)[C@H](CC(C)C)NC(=O)Cc1noc([C@H](Cc2ccccc2)NC(=O)[C@H](Cc2ccccc2)NC(=O)[C@H](CCC(N)=O)NC(=O)[C@H](CCC(N)=O)NC(=O)[C@@H]2CCCN2C(=O)[C@H](CCCCN)NC(=O)[C@@H]2CCCN2C(=O)[C@@H](N)CCCN=C(N)N)n1)C(N)=O (stereo in doubt; form 1) | – | > 1000 | –
C[C@@H](NC(=O)[C@@H](N)Cc1ccc(O)cc1)C(=O)N[C@@H](Cc1ccccc1)c1n[nH]c(CN[C@@H](Cc2ccc(O)cc2)C(=O)N2CCC[C@H]2C(=O)N[C@@H](CO)C(N)=O)n1 | 20.2 | – | –

From ChEMBL document CHEMBL1132446, “Design, synthesis, and evaluation of Phe-Gly mimetics: heterocyclic building blocks for pseudopeptides” (J Med Chem, 1999)
